Compounds with a hit are over-represented: about 2.6% of the library has one in this group of screens.
SIRT5 inh = inhibitors of human sirtuin-5 desuccinylase. Q9NXA8. Purified SirT5, succinyl-peptide AMC, trypsin-coupled fluorescence. inhibition, % at 15 µM. 330,000 compounds, 1.1% hits. AID 652115; in the data active = inhibition above about 15%
FGF22 binding = FGF22 (human) thermal shift binding; Q9HCT0; recombinant FGF22 thermal shift, SYPRO orange fluorescence; percent of sucrose octasulfate shift, DMSO zero; activity (Tm shift, normalised), % at 9.99 µM; 340,000 compounds, 1.5% hits; AID 651658;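 active = mean Tm shift, scaled 0 neutral to 100 positive control, at about 1.3% or above, every replicate too, limit read from the data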
Target sequence (Q9HCT0 whole entry, looked up): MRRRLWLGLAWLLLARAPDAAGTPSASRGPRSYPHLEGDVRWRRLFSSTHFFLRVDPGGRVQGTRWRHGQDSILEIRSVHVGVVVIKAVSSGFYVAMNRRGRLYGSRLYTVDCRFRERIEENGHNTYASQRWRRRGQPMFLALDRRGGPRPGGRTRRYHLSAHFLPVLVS
Casp6 inh = caspase-6 (human) enzyme inhibition. P55212. purified caspase-6, Z-VEID-R110 cleavage fluorescence. inhibition, % at 12.5 µM. 350,000 compounds, 0.53% hits. AID 686996;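 active = mean inhibition across replicates at least about 35%, with every replicate also reaching that limit, limit read from the data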;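 note: 0% = median of neutral control wells and 100% = no fluorescence left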
NSD2 inh = inhibitors of human histone methyltransferase NSD2; NSD2 peptide methylation, AlphaScreen, 120 min; inhibition, % at 12.5 µM; 310,000 compounds, 0.54% hits; AID 743445; in the data active = inhibition above about 50%
UCH37 DUB inh = inhibitors of human deubiquitinating enzyme UCH37; Q9Y5K5; purified proteasome/UCH37, Ub-AMC cleavage fluorescence; inhibition, % (no concentration beside the values); 330,000 compounds, 0.33% hits; AID 588478;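 active = mean inhibition over replicate wells above about 20%, limit read from the data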;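 note: 0% = compound-free wells with enzyme and 100% = wells lacking proteasome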
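Signal – fluorescence, ex 355 nm, em 460 nm · System – Proteasome-bound UCH37 · Input – 0.15 nM proteasome as dispensed · Timing – 30 min preincubation with enzyme, 25 min cleavage at room temperature · Read-out basis – percent inhibition of cleavage signal versus uninhibited and no-proteasome wells · Medium – Tris-HCl pH 7.4 with ATP-MgCl2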
AlphaScreen art = counter-screen for NSD2 inhibitors: AlphaScreen artifacts | AID 1053174 | shares compounds with NSD2 inh | AlphaScreen artifact counterscreen, preloaded methylated H4 peptide | AC35, µM (highest dose often 10 µM), without a hit: top-dose activity change, negative = signal loss | 1,500 compounds, 9.4% hits; call rule not given here
* = called active by the depositor.

For COc1cccc(C=Nn2c(-c3cccs3)n[nH]c2=S)c1 the results were UCH37 DUB inh 5.8.
For COc1cccc(NC(=O)N[C@@H]2CC[C@@H](CC(=O)Nc3ccc(-c4ccccc4)cc3)O[C@H]2CO)c1 the results were SIRT5 inh 0.6, FGF22 binding 0.1 and Casp6 inh 0.5.
`O=C(Nc1nc2c(Cl)cccc2s1)C1CC1` gave SIRT5 inh 0.5, FGF22 binding 0.0, Casp6 inh 5.5, NSD2 inh -9.8 and UCH37 DUB inh -0.9.
`COCCNc1nc(-c2ccccc2)nc2ccccc12` gave SIRT5 inh 1.8, FGF22 binding 0.2, Casp6 inh -0.6, NSD2 inh 50.8*, UCH37 DUB inh -0.2 and AlphaScreen art -3.2%.
For CC1(C)CC(N=C2C=CC3=NC45CCCCC4CC4=C(CCCC4)N5C3=C2)CC(C)(C)N1 (stereo not given) the results were NSD2 inh 64.5* and AlphaScreen art -6.1%.
`O=c1c2c(n3cnnc3n1-c1ccccc1)-c1ccccc1CC21CCCC1` gave SIRT5 inh -1.1, FGF22 binding -0.1, Casp6 inh -2.3, NSD2 inh 102.0*, UCH37 DUB inh -1.1 and AlphaScreen art -7.8%.
COc1ccc(-c2ccc(/C=N/N3C(=O)C4C5C=CC(C6CC56)C4C3=O)o2)c([N+](=O)[O-])c1 (stereo not given) was read as NSD2 inh 4.9.
Clc1ccccc1CN1CCN(N=C/C=C\c2ccco2)CC1 was read as UCH37 DUB inh 2.2.
Screening COc1cccc(CN2CCC(Oc3ccc(C(=O)N4CCCCC4)cc3)CC2)c1O returned SIRT5 inh 0.7, FGF22 binding -0.1, Casp6 inh 3.5, NSD2 inh 57.6*, UCH37 DUB inh 0.4 and AlphaScreen art -3.7%.
`COC(=O)[C@@]1(Cc2ccccc2CN=[N+]=[N-])N=C(c2ccc(OCCCO)cc2)O[C@H]1c1ccccc1` gave SIRT5 inh -0.5, FGF22 binding -1.1 and Casp6 inh 3.5.
O=C(C[C@@H]1C[C@@H]2c3cc(NC(=O)c4cccnc4)ccc3O[C@@H]2[C@H](CO)O1)NCc1cccc(F)c1 was read as SIRT5 inh 1.3, FGF22 binding -0.1 and Casp6 inh -1.4.
For CCc1nnc(NC(=O)c2ccc(COc3ccccc3)o2)s1 the results were NSD2 inh 95.7*, UCH37 DUB inh 2.4 and AlphaScreen art 0.6%.
Screening CCc1ccccc1NC(=O)CSc1nc2n[nH]c(C)c2c(=N)n1-c1cccc(OC)c1 returned SIRT5 inh -2.7, FGF22 binding 0.1, Casp6 inh -8.8, NSD2 inh 57.5*, UCH37 DUB inh -2.4 and AlphaScreen art -4.3%.
Screening COc1ccccc1N1CCN(C2CCN(C(=O)c3cccc(F)c3)CC2)CC1 returned SIRT5 inh -4.0, FGF22 binding 0.7, Casp6 inh -5.1, NSD2 inh 59.0*, UCH37 DUB inh 2.4 and AlphaScreen art -2.1%.
For CC1=CC(=NNC(=S)Nc2cccnc2)CC(C)(C)C1 the results were UCH37 DUB inh 5.2.
C=CCn1c(NC(=O)c2ccc(Br)o2)c(S(=O)(=O)c2ccccc2)c2nc3ccccc3nc21 was read as NSD2 inh 83.3*, UCH37 DUB inh -190.4 and AlphaScreen art -0.2%.
CCCn1c(=O)c(C(=O)OCC)c(O)c2cc(Br)ccc21 was read as NSD2 inh -1.0 and UCH37 DUB inh 3.8.
Screening O=C(CC1SC2=NCCN2C1=O)Nc1ccccc1 (stereo not given) returned NSD2 inh 115.2*, UCH37 DUB inh 4.2 and AlphaScreen art -3.1%.
`Cc1nnc(N/N=C/c2ccc(-c3ccccc3F)o2)n1N` gave SIRT5 inh 1.4, FGF22 binding -0.7, Casp6 inh 5.5, NSD2 inh 85.2* and AlphaScreen art -1.2%.
